This passage reports IC50 results from ChEMBL document CHEMBL4334424, “The winding road of the uvaretin class of natural products: from total synthesis to bioactive agent discovery” (Medchemcomm, 2019).

The subject of one experiment is A549. The experiment in a line: Cytotoxicity against human A549 cells assessed as reduction in cell viability incubated for 72 hrs by alamar blue assay. It counts as functional, cell-based. Particulars: A549, 72 h. The method in brief:
(§1)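 Adherent cells were seeded at 1500 cells/well in 384-well plates and allowed 2–3 h to attach. Compounds in DMSO, diluted in media over 31.6 nM–200 μM, were tested in triplicate for 72 h continuous exposure at 37 °C, 5% CO2. Alamar Blue was added for the final 3 h and fluorescence read (ex 560/em 590 nm). IC50 was fitted from ≥3 independent experiments.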
As for `CC(=O)c1c(O)cc(O)cc1O` [2,4,6-TRIHYDROXYACETOPHENONE], the IC50 was > 20 µM.

Regarding `COc1cc(OC)c(C(=O)/C=C/c2ccccc2)c(OC)c1`, the IC50 is 4.3 µM.

`COc1cc(O)c(C(=O)/C=C/c2ccccc2)c(OC)c1` [FLAVOKAWAIN B]: the IC50 was determined as 19.7 µM.

Regarding `COCOc1cc(O)c(C(C)=O)c(OCOC)c1`, the 50% inhibitory concentration (IC50) is > 20 µM.

For the compound `COc1cc(OC)c(C(C)=O)c(OC)c1`, the half-maximal inhibitory concentration (IC50) was determined as 9.8 µM.

On to `COCOc1cc(OCOC)c(C(C)=O)c(OCOC)c1`, for which the IC50 was > 20 µM.

For `COCOc1cc(OC)cc(OC)c1C(=O)/C=C/c1ccccc1`, the IC50 turned out to be 3.5 µM.

`C=CCOc1ccccc1Cc1c(OC)cc(OC)c(C(=O)/C=C/c2ccccc2)c1OC`: the IC50 came out at 8.5 µM.

The subject of the next experiment is HCT-116. As to the kind of experiment: Cytotoxicity against human HCT116 cells assessed as reduction in cell viability incubated for 72 hrs by alamar blue assay. In kind it is functional, cell-based. As to conditions: HCT-116, 72 h. The method in brief: as §1
Regarding `CC(=O)c1c(O)cc(O)cc1O` [2,4,6-TRIHYDROXYACETOPHENONE], the IC50 is > 20 µM.

Regarding `COc1cc(OC)c(C(=O)/C=C/c2ccccc2)c(OC)c1`, the half-maximal inhibitory concentration (IC50) is > 20 µM.

As for `COc1cc(O)c(C(=O)/C=C/c2ccccc2)c(OC)c1` [FLAVOKAWAIN B], the half-maximal inhibitory concentration (IC50) was > 20 µM.

On to `COCOc1cc(O)c(C(C)=O)c(OCOC)c1`, for which the IC50 was > 20 µM.

For the compound `COc1cc(OC)c(C(C)=O)c(OC)c1`, the IC50 was > 20 µM.

`COCOc1cc(OCOC)c(C(C)=O)c(OCOC)c1`: the IC50 is > 20 µM.

As to `COCOc1cc(OC)cc(OC)c1C(=O)/C=C/c1ccccc1`, the 50% inhibitory concentration (IC50) is > 20 µM.

In the case of `C=CCOc1ccccc1Cc1c(OC)cc(OC)c(C(=O)/C=C/c2ccccc2)c1OC`, the IC50 was > 20 µM.

The next experiment relates to REH. As to the kind of experiment: Cytotoxicity against human REH cells assessed as reduction in cell viability incubated for 72 hrs by alamar blue assay. It counts as functional, cell-based.
Conditions: not given
In outline: (§2)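 Suspension cells (2200/well, 384-well) were added directly onto compound in media with no attachment period. Compounds spanned 31.6 nM–200 μM in triplicate, with 72 h exposure at 37 °C, 5% CO2. Alamar Blue was added for the last 3 h and fluorescence read (ex 560/em 590 nm). IC50 came from ≥3 independent experiments.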
Consider `CC(=O)c1c(O)cc(O)cc1O` [2,4,6-TRIHYDROXYACETOPHENONE], for which the IC50 was > 20 µM.

Consider `COc1cc(OC)c(C(=O)/C=C/c2ccccc2)c(OC)c1`, for which the IC50 is > 20 µM.

As to `COc1cc(O)c(C(=O)/C=C/c2ccccc2)c(OC)c1` [FLAVOKAWAIN B], the IC50 is > 20 µM.

As for `COCOc1cc(O)c(C(C)=O)c(OCOC)c1`, the 50% inhibitory concentration (IC50) is > 20 µM.

Turning to `COc1cc(OC)c(C(C)=O)c(OC)c1`, the IC50 is > 20 µM.

For `COCOc1cc(OCOC)c(C(C)=O)c(OCOC)c1`, the 50% inhibitory concentration (IC50) is > 20 µM.

In the case of `COCOc1cc(OC)cc(OC)c1C(=O)/C=C/c1ccccc1`, the IC50 came to 19.4 µM.

Turning to `C=CCOc1ccccc1Cc1c(OC)cc(OC)c(C(=O)/C=C/c2ccccc2)c1OC`, the IC50 was determined as 12.6 µM.

For a further experiment, the system named is MIA PaCa-2. The experiment in a line: Cytotoxicity against human MIAPaCa2 cells assessed as reduction in cell viability incubated for 72 hrs by alamar blue assay. It counts as functional, cell-based. Particulars: MIA PaCa-2, 72 h. In outline:
as §1
With `CC(=O)c1c(O)cc(O)cc1O` [2,4,6-TRIHYDROXYACETOPHENONE], the concentration for half-maximal inhibition (IC50) is > 20 µM.

On to `COc1cc(OC)c(C(=O)/C=C/c2ccccc2)c(OC)c1`, for which the concentration for half-maximal inhibition (IC50) was > 20 µM.

Take `COc1cc(O)c(C(=O)/C=C/c2ccccc2)c(OC)c1` [FLAVOKAWAIN B]: the IC50 was found to be 18.2 µM.

Consider `COCOc1cc(O)c(C(C)=O)c(OCOC)c1`, for which the IC50 was > 20 µM.

Consider `COc1cc(OC)c(C(C)=O)c(OC)c1`, for which the IC50 is 14.3 µM.

As to `COCOc1cc(OCOC)c(C(C)=O)c(OCOC)c1`, the IC50 is 6.1 µM.

Regarding `COCOc1cc(OC)cc(OC)c1C(=O)/C=C/c1ccccc1`, the IC50 was found to be 5.6 µM.

As to `C=CCOc1ccccc1Cc1c(OC)cc(OC)c(C(=O)/C=C/c2ccccc2)c1OC`, the IC50 was found to be 9.4 µM.

In a further experiment the test system is U-937. As to the kind of experiment: Cytotoxicity against human U937 cells assessed as reduction in cell viability incubated for 72 hrs by alamar blue assay. It counts as functional, cell-based. Particulars: U-937, 72 h. In outline: as §2
Regarding `CC(=O)c1c(O)cc(O)cc1O` [2,4,6-TRIHYDROXYACETOPHENONE], the half-inhibitory concentration (IC50) was > 20 µM.

On to `COc1cc(OC)c(C(=O)/C=C/c2ccccc2)c(OC)c1`, for which the IC50 worked out at 6.7 µM.

`COc1cc(O)c(C(=O)/C=C/c2ccccc2)c(OC)c1` [FLAVOKAWAIN B]: the half-maximal inhibitory concentration (IC50) was > 20 µM.

As to `COCOc1cc(O)c(C(C)=O)c(OCOC)c1`, the IC50 amounted to 7.4 µM.

Turning to `COc1cc(OC)c(C(C)=O)c(OC)c1`, the IC50 is 7.2 µM.

Turning to `COCOc1cc(OCOC)c(C(C)=O)c(OCOC)c1`, the IC50 was 11.7 µM.

For the compound `COCOc1cc(OC)cc(OC)c1C(=O)/C=C/c1ccccc1`, the half-maximal inhibitory concentration (IC50) was 2.5 µM.

For the compound `C=CCOc1ccccc1Cc1c(OC)cc(OC)c(C(=O)/C=C/c2ccccc2)c1OC`, the IC50 came out at 7.5 µM.

Another experiment deals with HeLa. The experiment in a line: Cytotoxicity against human HeLa cells assessed as reduction in cell viability incubated for 72 hrs by alamar blue assay. It counts as functional, cell-based.
Conditions: not given
In outline: as §1
On to `CC(=O)c1c(O)cc(O)cc1O` [2,4,6-TRIHYDROXYACETOPHENONE], for which the IC50 is > 20 µM.

On to `COc1cc(OC)c(C(=O)/C=C/c2ccccc2)c(OC)c1`, for which the IC50 came to 5.2 µM.

On to `COc1cc(O)c(C(=O)/C=C/c2ccccc2)c(OC)c1` [FLAVOKAWAIN B], for which the half-inhibitory concentration (IC50) was > 20 µM.

For `COCOc1cc(O)c(C(C)=O)c(OCOC)c1`, the 50% inhibitory concentration (IC50) is 12.2 µM.

`COc1cc(OC)c(C(C)=O)c(OC)c1`: the IC50 amounted to 3.8 µM.

For the compound `COCOc1cc(OCOC)c(C(C)=O)c(OCOC)c1`, the IC50 was > 20 µM.

For the compound `COCOc1cc(OC)cc(OC)c1C(=O)/C=C/c1ccccc1`, the IC50 came to 4.8 µM.

Turning to `C=CCOc1ccccc1Cc1c(OC)cc(OC)c(C(=O)/C=C/c2ccccc2)c1OC`, the IC50 is 5.8 µM.
